Reference: ChEMBL document CHEMBL4138104, “Indole carboxylic acid esters of melampomagnolide B are potent anticancer agents against both hematological and solid tumor cells” (Eur J Med Chem, 2017)

Key:
Assay type in all cases: functional
RXF 393 = assay: Growth inhibition of human RXF393 cells incubated for 48 hrs by sulforhodamine B assay; conditions: RXF 393, 48 h
Method in brief: (§1)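 NCI-60 screen. Compounds were dosed at five concentrations spanning 10^-4 to 10^-8 M for 48 h at 37 °C. Cells were TCA-fixed, stained with 0.4% SRB and read at 515 nm against time-zero and vehicle controls. GI50 is the concentration giving a 50% reduction in net protein increase.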

SK-MEL-28 = assay: Growth inhibition of human SK-MEL-28 cells incubated for 48 hrs by sulforhodamine B assay; conditions: SK-MEL-28, 48 h; method in brief: as §1
Malme-3M = assay: Growth inhibition of human MALME-3M cells incubated for 48 hrs by sulforhodamine B assay; method in brief: as §1
NCI-H226 = assay: Growth inhibition of human NCI-H226 cells incubated for 48 hrs by sulforhodamine B assay; conditions: NCI-H226, 48 h; method in brief: as §1
HT-29 = assay: Growth inhibition of human HT-29 cells incubated for 48 hrs by sulforhodamine B assay; conditions: HT-29, 48 h; method in brief: as §1
OVCAR-8 = assay: Growth inhibition of human OVCAR8 cells incubated for 48 hrs by sulforhodamine B assay; conditions: OVCAR-8, 48 h; method in brief: as §1
KM12 = assay: Growth inhibition of human KM12 cells incubated for 48 hrs by sulforhodamine B assay; conditions: KM12, 48 h; method in brief: as §1
SW-620 = assay: Growth inhibition of human SW620 cells incubated for 48 hrs by sulforhodamine B assay; conditions: SW-620, 48 h
Method in brief: (§2)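 NCI-60 screen run at NCI. Cells grown in RPMI medium with 5% FBS and 2 mM L-glutamine, plated at 5,000–40,000 cells/well, and preincubated 24 h at 37 °C. Time-zero plates were TCA-fixed. Compounds came from DMSO stocks and were tested at five concentrations from 10^-4 to 10^-8 M for 48 h. Cells were then TCA-fixed, stained with 0.4% SRB, and OD read at 515 nm. GI50 is the concentration giving a 50% reduction in net protein increase versus control.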

NCI-H23 = assay: Growth inhibition of human NCI-H23 cells incubated for 48 hrs by sulforhodamine B assay; conditions: NCI-H23, 48 h; method in brief: as §1
HCT-116 = assay: Growth inhibition of human HCT116 cells incubated for 48 hrs by sulforhodamine B assay; conditions: HCT-116, 48 h; method in brief: as §1
[1] = Cytotoxicity against human M9-ENL1 cells assessed as reduction in cell viability by trypan blue staining-based assay
Method in brief: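 M9-ENL1 AML cells (MLL-ENL-transduced human blood cells) plated at 10^6 cells/mL in alpha-MEM with 5% human plasma, 20% FBS, SCF, IL-3, IL-7 and FLT3. Drug diluted from DMSO stock into PBS, final DMSO ≤0.5%. After 24 h exposure, dead cells assessed by trypan blue and by flow cytometry (Annexin V/PI or Annexin V/7-AAD). Viability normalized to vehicle; EC50 from dose-response curves; triplicate.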

SF-295 = assay: Growth inhibition of human SF295 cells incubated for 48 hrs by sulforhodamine B assay; conditions: SF-295, 48 h; method in brief: as §1
NCI/ADR-RES = assay: Growth inhibition of human NCI/ADR-RES cells incubated for 48 hrs by sulforhodamine B assay; method in brief: as §1
U-251 = assay: Growth inhibition of human U251 cells incubated for 48 hrs by sulforhodamine B assay; conditions: U-251, 48 h; method in brief: as §2
HOP-92 = assay: Growth inhibition of human HOP92 cells incubated for 48 hrs by sulforhodamine B assay; conditions: HOP-92, 48 h; method in brief: as §1
NCI-H522 = assay: Growth inhibition of human NCI-H522 cells incubated for 48 hrs by sulforhodamine B assay; conditions: NCI-H522, 48 h; method in brief: as §1
MOLT-4 = assay: Growth inhibition of human MOLT4 cells incubated for 48 hrs by sulforhodamine B assay; conditions: MOLT-4, 48 h; method in brief: as §1
OVCAR-5 = assay: Growth inhibition of human OVCAR5 cells incubated for 48 hrs by sulforhodamine B assay; conditions: OVCAR-5, 48 h; method in brief: as §1
RPMI-8226 = assay: Growth inhibition of human RPMI8226 cells incubated for 48 hrs by sulforhodamine B assay; conditions: RPMI-8226, 48 h; method in brief: as §1
UACC-257 = assay: Growth inhibition of human UACC257 cells incubated for 48 hrs by sulforhodamine B assay; conditions: UACC-257, 48 h; method in brief: as §2
NCI-H460 = assay: Growth inhibition of human NCI-H460 cells incubated for 48 hrs by sulforhodamine B assay; conditions: NCI-H460, 48 h; method in brief: as §1
K562 = assay: Growth inhibition of human K562 cells incubated for 48 hrs by sulforhodamine B assay; conditions: K562, 48 h; method in brief: as §1
LOX IMVI = assay: Growth inhibition of human LOXIMVI cells incubated for 48 hrs by sulforhodamine B assay; method in brief: as §1
CCRF-CEM = assay: Growth inhibition of human CCRF-CEM cells incubated for 48 hrs by sulforhodamine B assay; method in brief: as §1
HCT-15 = assay: Growth inhibition of human HCT15 cells incubated for 48 hrs by sulforhodamine B assay; conditions: HCT-15, 48 h; method in brief: as §1
A549 = assay: Growth inhibition of human A549/ATCC cells incubated for 48 hrs by sulforhodamine B assay; conditions: A549, 48 h; method in brief: as §1
SF-268 = assay: Growth inhibition of human SF268 cells incubated for 48 hrs by sulforhodamine B assay; conditions: SF-268, 48 h; method in brief: as §1
SK-OV-3 = assay: Growth inhibition of human SKOV3 cells incubated for 48 hrs by sulforhodamine B assay; conditions: SK-OV-3, 48 h; method in brief: as §1
SN12C = assay: Growth inhibition of human SN12C cells incubated for 48 hrs by sulforhodamine B assay; method in brief: as §1
UO-31 = assay: Growth inhibition of human UO31 cells incubated for 48 hrs by sulforhodamine B assay; conditions: UO-31, 48 h; method in brief: as §2
MCF7 = assay: Growth inhibition of human MCF7 cells incubated for 48 hrs by sulforhodamine B assay; conditions: MCF7, 48 h; method in brief: as §1
A498 = assay: Growth inhibition of human A498 cells incubated for 48 hrs by sulforhodamine B assay; conditions: A498, 48 h; method in brief: as §1
SF-539 = assay: Growth inhibition of human SF539 cells incubated for 48 hrs by sulforhodamine B assay; conditions: SF-539, 48 h; method in brief: as §1
HL-60(TB) = assay: Growth inhibition of human HL-60(TB) cells incubated for 48 hrs by sulforhodamine B assay; conditions: HL-60, 48 h
Method in brief: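 Performed at NCI's 60-line screen. Cells grown in RPMI with 5% FBS and 2 mM L-glutamine, plated 5,000–40,000 cells/well and incubated 24 h at 37 °C before compound addition. DMSO stocks were diluted in medium with gentamicin, and five concentrations spanning 10^-4 to 10^-8 M were tested. Exposure was 48 h. Cells were fixed with TCA, stained with SRB, and read at 515 nm. GI50 taken from log dose-response curves as 50% reduction in net protein increase versus control.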

SNB-19 = assay: Growth inhibition of human SNB19 cells incubated for 48 hrs by sulforhodamine B assay; conditions: SNB-19, 48 h; method in brief: as §2
NCI-H322M = assay: Growth inhibition of human NCI-H322M cells incubated for 48 hrs by sulforhodamine B assay; method in brief: as §1
UACC-62 = assay: Growth inhibition of human UACC62 cells incubated for 48 hrs by sulforhodamine B assay; conditions: UACC-62, 48 h; method in brief: as §2

| SMILES | GI50 (RXF 393) | GI50 (SK-MEL-28) | GI50 (Malme-3M) | GI50 (NCI-H226) | GI50 (HT-29) | GI50 (OVCAR-8) | GI50 (KM12) | GI50 (SW-620) | GI50 (NCI-H23) | GI50 (HCT-116) | EC50 [1] | GI50 (SF-295) | GI50 (NCI/ADR-RES) | GI50 (U-251) | GI50 (HOP-92) | GI50 (NCI-H522) | GI50 (MOLT-4) | GI50 (OVCAR-5) | GI50 (RPMI-8226) | GI50 (UACC-257) | other results |
| --- | --- | --- | --- | --- | --- | --- | --- | --- | --- | --- | --- | --- | --- | --- | --- | --- | --- | --- | --- | --- | --- |
| C=C1C(=O)O[C@@H]2[C@H]3O[C@]3(C)CC/C=C(/COC(=O)c3cc4ccccc4s3)CC[C@@H]12 | 1230 nM | 1760 nM | 1820 nM | 2000 nM | 490 nM | 1800 nM | 1780 nM | 510 nM | 1740 nM | 590 nM | 2700 nM | 3330 nM | 2140 nM | 1520 nM | 1680 nM | 980 nM | 1880 nM | 2020 nM | 560 nM | 1770 nM | GI50 (NCI-H460): 2210 nM; GI50 (K562): 810 nM; GI50 (LOX IMVI): 200 nM; GI50 (CCRF-CEM): 400 nM; GI50 (HCT-15): 400 nM; GI50 (A549): 2040 nM; GI50 (SF-268): 1540 nM; GI50 (SK-OV-3): 13900 nM; GI50 (SN12C): 2060 nM; GI50 (UO-31): 1400 nM; GI50 (MCF7): 380 nM; GI50 (A498): 10100 nM; GI50 (SF-539): 1600 nM; GI50 (HL-60(TB)): 1890 nM; GI50 (SNB-19): 2090 nM; GI50 (NCI-H322M): 1980 nM; GI50 (UACC-62): 1850 nM |
| CN(C)CC1C(=O)O[C@@H]2[C@H]3O[C@]3(C)CC/C=C(/COC(=O)c3cc4ccccc4[nH]3)CC[C@@H]12.O=C(O)/C=C/C(=O)O (stereo partly specified) | 1140 nM | 2210 nM | 2010 nM | 1980 nM | 430 nM | 1680 nM | 2240 nM | 1700 nM | 1960 nM | 290 nM | 2800 nM | 3950 nM | 1420 nM | 2610 nM | 1400 nM | 1220 nM | 1510 nM | 2380 nM | 280 nM | 1470 nM | GI50 (NCI-H460): 5850 nM; GI50 (K562): 630 nM; GI50 (LOX IMVI): 170 nM; GI50 (CCRF-CEM): 320 nM; GI50 (HCT-15): 290 nM; GI50 (A549): 2440 nM; GI50 (SF-268): 1480 nM; GI50 (SK-OV-3): 2190 nM; GI50 (SN12C): 2210 nM; GI50 (UO-31): 520 nM; GI50 (MCF7): 610 nM; GI50 (A498): 13100 nM; GI50 (SF-539): 2510 nM; GI50 (HL-60(TB)): 240 nM; GI50 (SNB-19): 11900 nM; GI50 (NCI-H322M): 10800 nM; GI50 (UACC-62): 1650 nM |
| C=C1C(=O)O[C@@H]2[C@H]3O[C@]3(C)CC/C=C(/COC(=O)c3c[nH]c4ccccc34)CC[C@@H]12 | 190 nM | 360 nM | 320 nM | 440 nM | 240 nM | 280 nM | 470 nM | 230 nM | 1630 nM | 190 nM | 1900 nM | 1940 nM | 390 nM | 610 nM | 160 nM | 190 nM | 280 nM | 400 nM | 40 nM | 360 nM | GI50 (NCI-H460): 1100 nM; GI50 (K562): 270 nM; GI50 (LOX IMVI): 40 nM; GI50 (CCRF-CEM): 50 nM; GI50 (HCT-15): 250 nM; GI50 (A549): 1500 nM; GI50 (SF-268): 290 nM; GI50 (SK-OV-3): 2240 nM; GI50 (SN12C): 230 nM; GI50 (UO-31): 160 nM; GI50 (MCF7): 260 nM; GI50 (A498): 260 nM; GI50 (SF-539): 260 nM; GI50 (HL-60(TB)): 270 nM; GI50 (SNB-19): 1300 nM; GI50 (NCI-H322M): 1850 nM; GI50 (UACC-62): 180 nM |
